Compound activity: PubChem, The Scripps Research Institute Molecular Screening Center
CHRM4 PAM: potentiates acetylcholine response at human M4 receptor; P08173; CHO-K1 hM4/Gqi5, Fluo-8 calcium fluorescence, ACh EC20; 0% = ACh EC20, 100% = maximal ACh; activation, % at 3 µM; hit rate 0.4% among 360,000; AID 624126;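 active means activation above its plate's cutoff, the mean activation of sample wells plus 3 SD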
CHRM5 antagonist: antagonists of human muscarinic M5 receptor (CHRM5); P08912; CHO-hM5 cells, Fluo-8 calcium fluorescence, ACh EC80; inhibition, % at 3 µM; hit rate 0.59% among 360,000;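 active means inhibition above a per-plate cutoff, the mean of that plate's test compounds plus 3 SD, cut at about 27% in these data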
Target sequence (P08912 whole entry, looked up): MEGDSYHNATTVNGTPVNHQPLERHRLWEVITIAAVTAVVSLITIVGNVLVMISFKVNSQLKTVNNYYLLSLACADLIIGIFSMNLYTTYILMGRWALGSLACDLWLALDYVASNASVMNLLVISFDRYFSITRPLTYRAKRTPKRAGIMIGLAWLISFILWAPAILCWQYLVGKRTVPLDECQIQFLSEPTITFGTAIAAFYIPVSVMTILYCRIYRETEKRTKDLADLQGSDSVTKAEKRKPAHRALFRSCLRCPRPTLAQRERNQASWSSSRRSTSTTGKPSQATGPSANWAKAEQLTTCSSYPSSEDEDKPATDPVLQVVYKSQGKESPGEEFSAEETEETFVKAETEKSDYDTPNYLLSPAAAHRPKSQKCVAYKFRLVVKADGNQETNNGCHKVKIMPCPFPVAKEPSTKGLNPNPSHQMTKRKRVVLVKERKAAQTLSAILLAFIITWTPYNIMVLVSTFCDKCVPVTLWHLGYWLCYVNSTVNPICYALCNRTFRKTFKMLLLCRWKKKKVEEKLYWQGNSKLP
CHRM5 agonist: CHRM5 agonism in calcium assay; P08912; CHO-K1 hM5 cells, Fluo-8 calcium fluorescence; 0% DMSO wells, 100% maximal acetylcholine response; hit rate 0.19% among 360,000; activation, % at 3 µM;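 active means activation above the run's mean over test compounds plus 3 SD, cut at about 23% in these data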;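 further: signal is peak over basal fluorescence ratio across the kinetic read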
M5 PAM: positive allosteric modulators of human muscarinic M5 receptor; hit rate 0.3% among 360,000; activation, % at 3 µM; CHO-K1 hM5, Fluo-8 calcium, ACh EC20 PAM; 0% = ACh EC20, 100% = ACh EC100; AID 624038; P08912;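 active means activation above the run cutoff, the mean activation of all test compounds plus 3 SD, cut at about 18% in these data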
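System: CHO-K1 cell line with stable human muscarinic M5 receptor expression | Also added: EC20 acetylcholine as agonist stimulus | Compound: One concentration, 3 µM final (nominal) | Timing: Fluo-8 loading 80 min at 37 °C plus 30 min room temperature | Measured by: Fluo-8 calcium dye fluorescence, kinetic read | Read-out basis: % activation, ACh-normalized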
CHRM4 agonist: CHRM4 agonism in calcium assay. P08173. CHO-K1 hM4/Gqi5, Fluo-8 calcium fluorescence; vehicle 0%, full acetylcholine response 100%. activation, % at 3 µM. hit rate 0.14% among 360,000;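 active means activation above the run mean over all test wells plus 3 SD, cut at about 32% in these data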;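 further: peak over basal fluorescence ratio per well then scaled between controls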
M4 antag: CHRM4 antagonism in calcium assay | P08173 | CHO-hM4 cells, ACh EC80, Fluo-8 calcium fluorescence | inhibition, % at 3 µM | hit rate 0.73% among 360,000 | AID 624125;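 active means inhibition above its plate's cutoff, the mean inhibition of sample wells plus 3 SD, cut at about 27% in these data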
Each line names hits and unclear results; the compound was inactive in the other large screens; ! = not confirmed by another sample. The list is not random: actives were taken first. Their share in the collection is about 1.8%.

NS(=O)(=O)c1ccc(NC(=O)CCC(=O)c2ccc(Cl)s2)cc1	CHRM4 PAM 24.0
CCOc1ccc(OCCC(=O)OCC(=O)Nc2ccc(C)c(S(=O)(=O)N3CCCCC3)c2)cc1	CHRM5 antagonist 27.0
O=C(Nc1cccc(Oc2ccccc2)c1)C1Cc2c(-c3ccc4c(c3)OCO4)ccnc2O1 (centres undefined)	none
CCCCn1nnnc1C(c1ccc(OC)cc1)N1CCN(C/C=C/c2ccccc2)CC1 (centres undefined)	none
Cc1cccc(C)c1NC(=O)c1nc(S(=O)(=O)Cc2ccccc2)ncc1Cl	none
NS(=O)(=O)c1ccc(N2N=C(c3ccccc3)CC2c2ccccc2Cl)cc1 (centres undefined)	none
CCOC(=O)c1ccc(N2C(=O)CC(Nc3ccc(O)cc3)C2=O)cc1 (centres undefined)	none
COc1ccc(C(CNC(=O)c2cccc(NS(=O)(=O)c3ccc(C)c(F)c3)c2)N(C)C)cc1 (centres undefined)	none
COc1ccccc1N1CCN(C(=O)c2ccc(CS(=O)(=O)c3ccccc3OC)o2)CC1	CHRM5 agonist 33.5
CN1CCC(Oc2ccccc2Sc2ccccc2)CC1	CHRM5 antagonist 78, M4 antag 74
Cc1nc(SCC(=O)NNC(=O)c2cccs2)[nH]c(=O)c1C	none
O=C(CN1CCCCC1)N1N=C(c2cccs2)CC1c1cccs1 (centres undefined)	CHRM5 antagonist 37.8, M4 antag 45.0
COc1ccc(C2=CC(=O)C[C@H](c3ccc(Cl)cc3)C2)cc1	none
O=C1C(=O)N(CCCc2ccccc2)c2ccccc21	CHRM5 agonist 26
CCNc1sc(C(=O)c2cccs2)c(N)c1-c1nc2ccccc2s1	M4 antag 38.0
N#CC1=C(N)Oc2cc(O)ccc2C1c1ccc(Br)s1 (centres undefined)	CHRM5 agonist 29.4
Cc1cc(S(=O)(=O)NCc2ccccc2)ccc1OCC(=O)NCc1ccccn1	CHRM5 antagonist 30
CC(=O)Nc1ccc(/C(C)=N/Nc2nc(Nc3cccc4ccccc34)nc(N3CCOCC3)n2)cc1	CHRM5 agonist 32
Cc1cc(NC(=O)CSc2nc(-c3ccccc3)c(C#N)c(=O)[nH]2)no1	CHRM4 PAM 21.0
COc1ccc(C2=Nc3ccccc3N(C(=O)c3cc(Cl)cc(Cl)c3)C2C(=O)NCc2ccccc2)cc1 (centres undefined)	none
COc1ccc(NC(=O)CCNC(=O)c2ccc([N+](=O)[O-])cc2)cc1S(=O)(=O)N1CCCCC1	CHRM4 PAM 22
CC(C)N1CCC1(C)C(=O)Nc1ccc(-n2cccc2)cc1 (centres undefined)	none
Cc1ccc(CC(=O)N2CCN(c3cccc(C(F)(F)F)c3)CC2)cc1	M4 antag 27.9
S=C(c1ccc2c(c1)OCO2)N1CCN(c2cccc(Cl)c2)CC1	none
CNCCCC1c2ccccc2C=Cc2ccccc21	CHRM5 antagonist 99, M4 antag 91
O=c1[nH]c(C2CCN(S(=O)(=O)c3cccc([N+](=O)[O-])c3)CC2)nc2c1nnn2Cc1ccccc1	M4 antag 55.1
CCOC(=O)N1CCN(C(=O)CNC(=O)Cn2cnc3ccccc3c2=O)CC1	CHRM4 PAM 21
Nn1c(SC/C=C/c2ccccc2)nnc1-c1cccnc1	M4 antag 28
Cc1cc(/C=C2/SC(=S)N(c3cccc(Cl)c3)C2=O)c(C)n1-c1cccnc1	M4 antag 34
Cn1c(N)c(C(=O)COC(=O)/C=C/c2ccc(Cl)cc2Cl)c(=O)n(C)c1=O	none
Cc1c(P(=S)(c2ccccc2)c2ccccc2)[n+]2ccccc2n1CCc1ccccc1	M4 antag 56.0
O=C(CN1CCCC1)NCc1ccccc1	none
COc1cc(C2C3=C(COC3=O)Oc3cc4c(cc32)OCO4)cc(OC)c1O (centres undefined)	none
CC1(C(=O)NS(=O)(=O)c2ccccc2Cl)CCN1C(=O)C/C=C/c1ccccc1 (centres undefined)	none
COc1cc(OC)c(C(=O)OCC(=O)N2CCOCC2)cc1OC	none
Cc1ccccc1-c1cnc2c(c1)C(=O)N([C@@H](C)CO)C[C@@H](C)[C@H](CN(C)Cc1ccccc1F)O2	none
Cn1nc(C(=O)Nc2cccc(C(F)(F)F)c2)c2ccccc2c1=O	CHRM4 PAM 31.2
CC(=O)c1c(C)[nH]c(C(=O)Nc2cccc(C(F)(F)F)c2)c1C	CHRM5 antagonist 28.8
COC(=O)c1ccc(/C=C/C(=O)OCC(=O)Nc2sccc2C(N)=O)cc1	CHRM5 antagonist 27, M4 antag 45
COc1ccc(-c2nc3ccccn3c2NC2CCCCC2)cc1SC1CCCCC1	M4 antag 28
O=C(OCc1cn([C@H]2C[C@H](c3ccccc3)N(Cc3cccs3)C[C@@H]2O)nn1)c1ccccc1	none
O=[N+]([O-])c1cnc(Sc2ccncn2)c([N+](=O)[O-])c1	none
Cn1c(N)c(C(=O)NCc2ccccc2)sc1=S	CHRM4 PAM 36
C=CCN1C(=O)/C(=C2/Sc3ccccc3N2CC)SC1=S	none
CN(C(=O)CN1C(=O)S/C(=C\c2ccc(Cl)cc2)C1=O)C1CCS(=O)(=O)C1 (centres undefined)	CHRM4 PAM 16.6
COc1ccc(/C=N\NC(=O)c2ccc([N+](=O)[O-])cc2)cc1COc1c(F)c(F)cc(F)c1F	CHRM5 antagonist 27
O=C(CN1CCCCC1)N1CCCc2ccccc21	none
O=[N+]([O-])c1ccc2c(c1)nnn2-c1ccccc1	none
O=c1nc2n(c3ccc(Br)cc13)CCS2	M4 antag 33
CC(C)C[C@H]1CN=C(Nc2ccccc2)N1CCc1cccc(F)c1	CHRM5 antagonist 38, CHRM5 agonist 74, CHRM4 agonist 126, M4 antag 62
C/C(CC(=O)Nc1ccc(Cl)cc1Cl)=N\NC(=O)C(=O)N1CCCC1	none
C=CC[C@@H](CC(=O)N[C@@H](CO)Cc1ccccc1)C(=O)N[C@@H](C)COC(=O)[C@@H](CC=C)Cc1ccc(F)cc1	none
Cc1oc2c(CN3CCOCC3)c(O)ccc2c(=O)c1-c1ccc(Cl)cc1	none
CCN1C(=O)/C(=C2\Sc3ccccc3N2CC)OC1=S	CHRM4 PAM 23
O=C(COC(=O)c1cc2ccccc2cc1O)NCc1ccccc1	M5 PAM 18.4
